HSV augment – increases HSV replication in cells; HSV replication augmentation in cells, fold increase; maximum fold increase; actives 0.005% (n = 220,000); AID 1956; in the data active = maximum fold increase above about 1.5; inconclusive = no clear call, values can overlap the other calls; tested in PC3 cells
Autophagy mod – autophagy modulation, high-content screen | MEF GFP-LC3 puncta imaging; test concentration mostly 10 µM | calls only at 10 µM (by protocol) | actives 0.98% (n = 190,000) | AID 463193;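 active = percentage of spot-positive cells more than 3 SD above its plate mean, without a fluorescence outlier flag or 80% toxicity; inconclusive = no clear call, values can overlap the other calls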;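 note: spot-positive cell cutoff set from DMSO-treated cells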
HKDC1 inh – blocks human hexokinase HKDC1 activity; inhibition, % at 20 µM; actives 0.16% (n = 340,000); recombinant HKDC1, G6PDH/diaphorase resazurin coupled fluorescence; AID 493160;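 active = inhibition above about 35% when tested at 20 µM, limit read from the data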;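 note: plate controls were DMSO wells with enzyme for no effect and DMSO wells lacking enzyme for full effect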
Target sequence (Q2TB90 whole entry, looked up): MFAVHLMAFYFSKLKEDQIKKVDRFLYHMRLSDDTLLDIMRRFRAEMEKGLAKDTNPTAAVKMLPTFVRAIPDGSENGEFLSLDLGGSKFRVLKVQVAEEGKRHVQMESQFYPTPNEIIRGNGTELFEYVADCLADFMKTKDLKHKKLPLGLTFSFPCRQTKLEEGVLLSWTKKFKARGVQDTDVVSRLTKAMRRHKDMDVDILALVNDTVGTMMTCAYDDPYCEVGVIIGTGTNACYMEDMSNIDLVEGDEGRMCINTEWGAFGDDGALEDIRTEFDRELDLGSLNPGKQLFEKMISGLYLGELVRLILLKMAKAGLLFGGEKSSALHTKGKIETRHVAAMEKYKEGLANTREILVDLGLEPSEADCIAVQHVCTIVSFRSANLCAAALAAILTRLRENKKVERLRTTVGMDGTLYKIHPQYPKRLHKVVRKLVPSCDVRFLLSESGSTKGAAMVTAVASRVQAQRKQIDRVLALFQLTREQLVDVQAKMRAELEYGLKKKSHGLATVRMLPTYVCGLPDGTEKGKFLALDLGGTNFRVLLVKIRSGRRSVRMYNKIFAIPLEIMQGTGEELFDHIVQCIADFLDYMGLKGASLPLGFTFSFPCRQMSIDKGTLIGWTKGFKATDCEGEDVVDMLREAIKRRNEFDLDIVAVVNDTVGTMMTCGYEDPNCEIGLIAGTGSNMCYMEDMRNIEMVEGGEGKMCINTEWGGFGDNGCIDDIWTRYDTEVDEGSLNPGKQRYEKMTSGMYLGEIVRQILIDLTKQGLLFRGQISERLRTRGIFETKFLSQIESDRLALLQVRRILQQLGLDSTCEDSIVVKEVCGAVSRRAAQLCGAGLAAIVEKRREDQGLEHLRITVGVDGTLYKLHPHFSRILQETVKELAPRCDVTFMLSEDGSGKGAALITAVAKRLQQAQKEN
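Assay system – recombinant HKDC1 (HK5) hexokinase enzyme, produced in-house · Input – HKDC1 at 5 µg/mL · Reagent – glucose plus 1 mM ATP as hexokinase substrates · Timing – 90 min reaction incubation at room temperature, dark · Measured by – G6PDH/diaphorase-coupled fluorescence, 1 mM NADP, 100 µM resazurin, 525/613 nm · Benchmarks – DMSO-enzyme wells negative, buffer-substituted wells positive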
Tb hexokinase – blocks Trypanosoma brucei hexokinase 1 activity | actives 0.11% (n = 220,000) | recombinant TbHK1, G6PDH-coupled NADH A340 | inhibition, % at 10 µM | AID 1430;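 active = inhibition of 50% or more in the single-dose primary screen; inactive = inhibition below 50%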
Dynein cargo inh – blocks dynein driven cargo transport along microtubules; 3617.4 mouse cells, GR-EGFP nuclear translocation imaging; test concentration mostly 20 µM; stimulated with dexamethasone, 1 µM; stronger effect = lower value; z-score, hits read low; actives 0.47% (n = 220,000); AID 1381;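 active = plate z-score of nuclear minus cytoplasmic receptor signal below a set negative limit, without overly bright fluorescence or cell loss, cut at about -3.5 in these data, passing the limit was not always enough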;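 note: z-score of nuclear minus cytoplasmic ring GR-EGFP intensity difference per well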
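Buffer or medium: tetracycline-free induction medium containing charcoal-stripped FBS / Reagent: dexamethasone agonist, 1.0 µM final, for 30 min / Technique: automated 10x imaging of fixed Hoechst-stained cells / Times: induction 48 h, compound 1 h, agonist 30 min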
PERK inh – inhibitors of human PERK kinase. inhibition, % at 5.6 µM. actives 0.17% (n = 220,000). CHO PERK-DD fusion, SEAP luminescence translation reporter;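 active = inhibition above the mean inhibition of all tested compounds plus 3 SD, set separately per screening campaign, cut at about 2.9% in these data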;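 note: PERK kinase domain activated by AP20187 dimerizer at 100 nM; 0% = DMSO with dimerizer and 100% = rapamycin at 8.4 µM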
Active calls of the source: *; i = inactive; ? = inconclusive; nt = no result given; + = active, no number. The list is not random: actives were taken first. Their share in the collection is about 1.2%.

SMILES | HSV augment | Autophagy mod | HKDC1 inh | Tb hexokinase | Dynein cargo inh | PERK inh
Cc1c(Cl)cccc1NS(=O)(=O)c1ccc2c(c1)C1C=CCC1C(c1ccc(C(=O)O)cc1)N2 (configuration not stated) | i | i | 10 | 52* | 1.1 | 1
Cn1c(=O)c2c(nc(N3CCNCC3)n2Cc2cccc3ccccc23)n(C)c1=O | i | + | 2 | -1 | -0.79 | -1
Cn1cnc(S(=O)(=O)N2CCc3ccccc32)c1 | i | i | -3 | 3 | -0.11 | 3.1*
COc1ccc(OCCCn2cc(/C=C3/C(=N)N4C=C(C)SC4=NC3=O)c3ccccc32)cc1 | i | + | -9 | 15 | -0.37 | 1
CN(C)CC(CCC(CN(C)C)C(=O)c1ccccc1)C(=O)c1ccccc1 (configuration not stated) | i | nt | 5 | 3 | -5* | -1
CCNS(=O)(=O)c1ccc(CCC(=O)NCc2ccc(C)cc2)cc1 | i | + | -8 | -6 | -0.31 | 0
COC(=O)c1scc(C)c1NC(=O)Nc1ccccc1 | i | i | 3 | 1 | -0.8 | 0
CCc1cc2c(N=Nc3c(O)[nH]c4ccccc34)ncnc2s1 | i | + | -8 | -7 | -0.55 | 2
CCSc1nccc(-c2nn(-c3ccc(C)cc3)ccc2=O)n1 | i | + | -2 | -20 | 1.6 | -1
Cc1ccc(C)c(C(C)NC(=S)NCc2ccc(F)cc2)c1 (configuration not stated) | nt | nt | 7 | nt | nt | nt
COc1ccc(NS(=O)(=O)c2cccc(C(=O)NNC(=O)CNC(=O)c3cccc(C)c3)c2)cc1 | nt | nt | 2 | nt | nt | nt
CCN(C(=O)C(C)N1C(=O)/C(=C/c2ccco2)SC1=S)C1CCS(=O)(=O)C1 (configuration not stated) | nt | nt | 11 | nt | nt | nt
O=C(c1cn(-c2ccccc2)nc1-c1cccnc1)N1CCN(S(=O)(=O)c2cccc(F)c2)CC1 | nt | nt | 4 | nt | nt | nt
O=c1c2ccccc2nc(/C=C/c2ccccc2)n1CCc1ccccc1 | i | i | -8 | -2 | -1.2 | 1
COc1ccc(S(=O)(=O)Nc2cc3c(C(C)=O)c(C)oc3c3ccccc23)cc1 | i | + | 10 | -16 | 0.49 | -1
O=C1/C(=C/c2cccs2)SC(=S)N1CCCC(=O)N(CCO)c1ccccc1 | nt | nt | -1 | nt | nt | nt
COc1ccc(-n2c(O)c(C=Nc3ccccc3)c3ccccc3c2=O)cc1 | i | + | 0 | 1 | -0.94 | 1
Clc1ccc(Sc2oc(/C=N/n3cnnc3)cc2Br)cc1 | i | i | -1 | -5 | -0.12 | 0
CCN(c1ccccc1)S(=O)(=O)c1cccc(C(=O)NCC2(N(C)C)CCCCC2)c1 | nt | nt | 2 | nt | nt | nt
CCOc1cc(C=NN=C2c3ccccc3-c3ccccc32)ccc1O | nt | nt | -4 | nt | nt | nt
O=C1c2ccccc2[C@@H]2C[C@@H](O)[C@H](Nc3cccc(C(F)(F)F)c3)CCN12 | nt | nt | -2 | nt | nt | nt
CC(=O)c1nc(N2C(=O)CC(Cc3cc(C)cc(C)c3)C2=O)sc1C (configuration not stated) | i | + | -5 | 28 | 0.15 | 0
Cc1ccc(-c2cc3ccccc3nc2N2CCOCC2)cc1 | i | + | 12 | -4 | 0.72 | -1
CCc1ccc(N2C(=O)/C(=C/c3cccs3)N(CC(=O)OC)C2=S)cc1 | i | + | -8 | -10 | -0.11 | -1
O=c1[nH]c(SCCOc2cccc3ccccc23)nc2ccccc12 | i | + | 17 | 5 | 0.14 | 0
SMILES | HSV augment | Autophagy mod | HKDC1 inh | Tb hexokinase | Dynein cargo inh | PERK inh
CC1CCCN(C(=O)C2CCN(S(=O)(=O)c3cccc4nsnc34)CC2)C1 (configuration not stated) | nt | nt | -5 | nt | nt | nt
Cc1ccc(-n2c(O)c(C=Nc3ccc4c(c3)OCO4)c3ccccc3c2=O)cc1C | i | + | -12 | -7 | -0.6 | 0
CCn1cc(C(=O)O)c(=O)c2cc(S(=O)(=O)N(C)C)ccc21 | i | i | 1 | -32 | 1.5 | 3.2*
Cc1cccc(NC(=O)CN(CC2CCCO2)C(=O)c2oc3ccccc3c2C)c1C (configuration not stated) | nt | nt | -2 | nt | nt | nt
O=c1[nH]c(=O)n([C@H]2C[C@H](O)[C@@H](CO)O2)cc1C(F)(F)F | i | + | -6 | -3 | -0.63 | 2
COC(=O)c1ccc(C(=O)OC)c(NC(=O)CSCC(=O)O)c1 | i | nt | 0 | -9 | 2.5 | 3.1*
Cc1ccc(OCc2nnc(SCC(=O)N3C(C)CCCC3C)o2)cc1 (configuration not stated) | nt | nt | 4 | nt | nt | nt
O=C1Nc2ccccc2Oc2cc([N+](=O)[O-])cc(Oc3ccccc3)c21 | nt | + | 7 | 0 | 1.8 | 0
COc1cc(NC(=O)c2cc(Cl)ccc2Cl)ccc1-c1cc2ccccc2oc1=O | i | + | 1 | -2 | -0.74 | 1
Cc1ccc(NCC(=O)N=Nc2c(O)[nH]c3ccc([N+](=O)[O-])cc23)cc1 | i | nt | 5 | -39 | -0.027 | 0
Cc1ccc(-n2c(Cl)c(Cl)nc(Cl)c2=O)cc1 | i | i | 2 | -9 | -4.1* | -1
CCOc1cc(C2C(C(=O)c3ccco3)=C(O)C(=O)N2CC2CCCO2)ccc1O (configuration not stated) | nt | nt | -1 | nt | nt | nt
COc1ccc(OC)c(Cc2nnc(CCC(=O)NCc3ccc(C)s3)o2)c1 | i | i | 3 | -3 | -1 | 3.3*
O=C(NC1CCN(C(=S)Nc2ccccc2)CC1)C1CCCCC1 | nt | nt | -5 | nt | nt | nt
CCN(CC(=O)Nc1cc(Cl)ccc1C)C(=O)C1COc2ccccc2O1 (configuration not stated) | nt | nt | 0 | nt | nt | nt
Clc1ccc(/C=N/NC2=Nc3cccc4cccc2c34)cc1 | ? | + | -6 | -12 | -1.1 | 1
CCOc1ccc(NC(=O)/C(C#N)=C/c2ccc(N3CCCC3)c(C)c2)cc1 | ? | + | -17 | -7 | -1.6 | 1
O=C1CC2C(CCC23OCCO3)c2ccc3ccccc3c21 (configuration not stated) | nt | nt | -5 | nt | nt | nt
CCOC(=O)/C(C#N)=C/c1cc2ccccc2nc1N1CCOCC1 | i | i | -12 | -18 | 1.1 | 1
O=C(Nc1ccc(S(=O)(=O)N2CCOCC2)cc1)c1ccc(Cl)cc1Cl | nt | nt | 1 | nt | nt | nt
COc1cc(NC(=O)c2ccc(-c3ccc(Br)cc3)o2)ccc1NC(=O)C(C)C | i | + | -1 | -21 | -0.8 | -1
OCCN1CCN(CC(O)COc2ccc(C34CC5CC(CC(C5)C3)C4)cc2)CC1 (configuration not stated) | i | + | 4 | 7 | 6.4 | 0

Compound activity: PubChem, several laboratories
